Experiments:
Type in all cases: functional
Mus musculus [1] = organism: Mus musculus; assay: Analgesic activity was determined in mouse writhing test
Procedure, shortened: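 Mice received test compound sc; 30 min later 0.2 mL of 0.08 N HCl was given ip. Animals were watched for 15 min for absence of abdominal stretching (writhing). Activity was expressed as ED50 in mg/kg.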

Mus musculus [2] = assay: Analgesic activity was determined in mouse pinch writhing test by intraperitoneal administration of 0.2 mL of 0.08 N HCl 30 min after the subcutaneous injection of the compound
Mus musculus [3] = assay: Analgesic activity was determined in mouse tail flick writhing test by intraperitoneal administration of 0.2 mL of 0.08 N HCl 30 min after the subcutaneous injection of the compound
Rattus norvegicus [4] = assay: Hypotensive activity in the rat as change in blood pressure (mmHg) at 24 hr after of 50 mg/kg oral dose of the compound; Bradycardia
Procedure, shortened: (§1)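 Conscious restrained female Sprague-Dawley rats fitted with chronic indwelling aortic cannulas exteriorized at the nape. Towel restraint kept sympathetic tone high. Blood pressure was recorded directly by transducer and polygraph at 4 and 24 h after oral dosing in carboxymethylcellulose vehicle at 10 mL/kg. A change of ±5 mmHg was taken as not significant.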

Rattus norvegicus [5] = assay: Hypotensive activity in the rat as change in blood pressure (mmHg) at 4 hr after a 50 mg/kg oral dose of the compound; procedure, shortened: as §1
Rattus norvegicus [6] = assay: Hypotensive activity in the rat as change in blood pressure (mmHg) at 24 hr after of 50 mg/kg oral dose of the compound; procedure, shortened: as §1
Mus musculus [7] = assay: Analgesic activity was determined in mouse writhing test by intraperitoneal administration of 0.2 mL of 0.08 N HCl 30 min after the subcutaneous injection of the compound(expt.2); conditions: 0.5 h

Compound | ED50 (Mus musculus [1]; Mus musculus) | BP (Rattus norvegicus [5]) | also measured
C/N=C\Nc1c(C)cc(C)cc1C | 0.11 mg/kg |  | 
C/N=C\Nc1cccc(Cl)c1Cl | 0.8 mg/kg |  | 
Cc1cc(C(O)c2ccc(Cl)cc2)cc(C)c1/N=C/N(C)C (centres undefined) | > 50 mg/kg |  | 
CC(=O)OC(C)c1cc(C)c(/N=C/N(C)C)c(C)c1 (centres undefined) | > 30 mg/kg |  | 
C/N=C\Nc1ccccc1Cl | 35 mg/kg |  | 
Cc1cc(C(C)O)cc(C)c1/N=C/N(C)C (centres undefined) | 40 mg/kg |  | 
CCOC(=O)C(C)c1cc(C)c(/N=C/N(C)C)c(C)c1 (centres undefined) | > 50 mg/kg |  | ED50 (Mus musculus [2]): 22 mg/kg; ED50 (Mus musculus [3]): 18 mg/kg; ED50 (Mus musculus [1]): 8 mg/kg
Cc1cc(C(O)c2ccc(Cl)c(Cl)c2)cc(C)c1/N=C/N(C)C (centres undefined) | > 50 mg/kg |  | 
C/N=C\Nc1c(Cl)cccc1Cl.Cl | 4.4 mg/kg | -21 mmHg | BP (Rattus norvegicus [4]): -13 mmHg
C/N=C\Nc1ccc(Cl)cc1Cl | > 50 mg/kg |  | 
Cc1ccc(/N=C/N(C)C)c(C)c1.Cl | 0.1 mg/kg |  | 
CCOC(=O)C(C)(O)c1cc(C)c(/N=C/N(C)C)c(C)c1 (centres undefined) | > 50 mg/kg |  | 
CCOC(=O)C(C)(OC(C)=O)c1cc(C)c(/N=C/N(C)C)c(C)c1 (centres undefined) | > 50 mg/kg |  | 
C/N=C\Nc1cc(Cl)ccc1Cl.Cl | > 50 mg/kg | 3 mmHg | BP (Rattus norvegicus [6]): 5 mmHg
Cc1cccnc1/N=C/N(C)C.Cl | > 50 mg/kg | 8 mmHg | BP (Rattus norvegicus [6]): 9 mmHg
C/N=C\Nc1ccc(C)cc1C.Cl | 0.02 mg/kg | -10 mmHg | BP (Rattus norvegicus [4]): -19 mmHg
CN(C)/C=N/c1cc(Cl)ccc1Cl.Cl | > 50 mg/kg | -5 mmHg | BP (Rattus norvegicus [6]): -4 mmHg
Cc1cccc(C)c1/N=C/N(C)C.Cl | 0.1 mg/kg | -15 mmHg | BP (Rattus norvegicus [6]): -21 mmHg
CCOC(=O)c1cc(C)c(/N=C/N(C)C)c(C)c1.Cl | > 50 mg/kg |  | 
CN(C)/C=N/c1c(Cl)cccc1Cl.Cl | 3 mg/kg | -24 mmHg | BP (Rattus norvegicus [4]): -4 mmHg
C/N=C\Nc1ccc(Cl)c(Cl)c1.Cl | > 50 mg/kg | 0 mmHg | BP (Rattus norvegicus [6]): -3 mmHg
Cc1cc(C)c(/N=C/N(C)C)c(C)c1.Cl | 0.4 mg/kg | -10 mmHg | ED50 (Mus musculus [7]): 0.37 mg/kg; BP (Rattus norvegicus [6]): 2 mmHg
CN(C)/C=N/c1ccc(Cl)c(Cl)c1.Cl | > 50 mg/kg | 0 mmHg | BP (Rattus norvegicus [6]): 2 mmHg
Clc1cccc(Cl)c1NC1=NCCN1 [CLONIDINE] | 0.02 mg/kg | -29 mmHg | 

Reference: ChEMBL document CHEMBL1124241, “Arylformamidines with antinociceptive properties” (1988)
